A selection: hits, their analogues and other compounds. The true share with any hit is near 4.5%.
RGS4 act – RGS4 potentiators or activators, primary screen, cell-based, HEK293 M3R inducible RGS4, calcium flux; carbachol calcium flux Fluo4; active compounds read low; B-score at 10 µM; 310,000 compounds, 0.92% hits; AID 463111, 2010;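 active means B-score of the integrated calcium signal more than 4 SD below the library mean, with starting fluorescence not abnormally high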;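 further: negative B-score means reduced calcium response which marks RGS4 activation or potentiation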
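test system = HEK293 cells with stable M3R and inducible RGS4 | schedule = recording 10 s baseline at 1 Hz, 100 s post-agonist | technique = Fluo4-AM (2 µM) calcium-flux fluorescence, kinetic read | measure = Agonist-evoked peak-minus-minimum fluorescence over baseline, integrated ratio, B score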
PHOSPHO1 inh – PubChem AID 1565 | Phosphoethanolamine/phosphocholine phosphatase (Homo sapiens), Q8TCT1 | recombinant PHOSPHO1, absorbance phosphatase assay | inhibition, % at 13.3 µM | 290,000 compounds, 1.1% hits; in the data active means inhibition above about 60%
Target sequence (Q8TCT1 whole entry, looked up): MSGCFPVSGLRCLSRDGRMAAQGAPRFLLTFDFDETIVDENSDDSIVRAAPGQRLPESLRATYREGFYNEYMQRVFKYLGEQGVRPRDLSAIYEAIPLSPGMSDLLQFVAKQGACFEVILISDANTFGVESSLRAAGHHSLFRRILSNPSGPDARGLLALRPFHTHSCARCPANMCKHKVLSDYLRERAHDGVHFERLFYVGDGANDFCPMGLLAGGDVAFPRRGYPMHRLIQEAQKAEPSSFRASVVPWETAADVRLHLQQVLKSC
MrgX1 agonist – agonists of human MrgX1 receptor, primary screen, HEK293 cells, Fluo-4 calcium flux | Mas-related G-protein coupled receptor member X1 (Homo sapiens), Q96LB2 | Fluo-4 calcium fluorescence, agonist mode; active compounds read high | B-score at 10 µM | 310,000 compounds, 0.44% hits | AID 588627, 2011;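 active means calcium response B-score plate-corrected fluorescence ratio at least 3 library SD, with starting fluorescence B-score inside 5 SD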
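Test system: HEK293 cells stably expressing human MrgX1 receptor; amount: 15,000 cells per well; doses: compound delivered in addition one of three; times: overnight plating before 1 h dye loading; detection: Fluo-4 NW calcium-flux fluorescence, kinetic read; read-out basis: B-scored fluorescence response ratio; controls: positive and negative controls per plate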
MrgX1 antag – antagonists of human MrgX1 receptor, primary screen, HEK293 cells, Fluo-4 calcium flux | Mas-related G-protein coupled receptor member X1 (Homo sapiens), Q96LB2 | BAM8-22 antagonism; active compounds read low | B-score at 10 µM | 310,000 compounds, 1.3% hits;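 active means calcium-response B-score plate-corrected more than 3 library SD below zero, starting fluorescence within 5 deviations, no agonist response on first addition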;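 further: peak minus trough fluorescence over baseline after final BAM8-22 challenge near maximal dose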
MrgX1 allo act – positive allosteric modulators of MrgX1, primary screen, HEK293 cells, Fluo-4 calcium flux; AID 588675, 2011; Mas-related G-protein coupled receptor member X1 (Homo sapiens), Q96LB2; B-score at 10 µM; 310,000 compounds, 0.63% hits; FDSS; active compounds read high;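 active means plate-corrected calcium response at least 3 library SD above typical, normal starting fluorescence, not activating the receptor alone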;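 further: compound read alongside a low EC10 to EC30 dose of BAM8-22 agonist; peak minus trough fluorescence over baseline measured at the second addition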
RGS4 inh – RGS4 inhibitors, primary screen, cell-based, HEK293 M3R inducible RGS4, calcium flux; B-score at 10 µM; Fluo-4 calcium flux; active compounds read high; triggered by carbachol at its EC20; Regulator of G-protein signaling 4 (Homo sapiens), P49798; 310,000 compounds, 0.45% hits;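 active means B-score, a plate-corrected calcium signal, over three deviations above library mean, with baseline fluorescence within five deviations of library mean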;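 further: RGS4 expression induced by doxycycline in cells with stable M3 receptor; B-score is computed from the integrated fluorescence ratio over baseline after carbachol; higher B-score means a larger calcium signal and so more RGS4 inhibition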
Target sequence (P49798 whole entry, looked up): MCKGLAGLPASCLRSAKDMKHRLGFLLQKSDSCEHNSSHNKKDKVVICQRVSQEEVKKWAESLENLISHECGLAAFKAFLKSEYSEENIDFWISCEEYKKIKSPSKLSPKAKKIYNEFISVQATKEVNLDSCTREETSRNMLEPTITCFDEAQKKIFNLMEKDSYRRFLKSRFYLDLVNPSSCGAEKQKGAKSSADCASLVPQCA
RGS4 block valid – enhanced carbachol calcium response, M3R/RGS4 cells, RGS4 inhibitor project, cell-based, validation screen, HEK293 M3R/RGS4, calcium flux. 1,700 compounds, 65% hits. carbachol calcium Fluo-4 fluorescence; carbachol added at its EC20; 0 = buffer wells, 100 = carbachol control. shares compounds with RGS4 inh. calcium response, % at 10 µM;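 active means duplicate-averaged calcium response above the buffer-only control mean plus 5 SD of those controls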;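 further: integrated fluorescence ratio F max minus min over baseline F0; higher response in RGS4-induced cells means RGS4 inhibition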
M3R Ca ctr – carbachol calcium response in non-induced M3R cells, confirmation, counter-screen for RGS4 inhibitor project, cell-based, HEK293 M3R. shares compounds with RGS4 inh. activity (percent), % at 10 µM. carbachol calcium Fluo-4; submaximal (EC20) carbachol stimulus; buffer wells 0%, carbachol control wells 100%. 1,900 compounds, 20% hits. AID 493000, 2010; call rule not given here;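 further: RGS4 induction absent so cells express M3R without RGS4; higher means more calcium signal and flags a non-specific hit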
M3R basal Ca ctr – second RGS4 inhibitor counter-screen in uninduced cells lacking carbachol. shares compounds with RGS4 inh. HEK293 M3R/RGS4 non-induced, Fluo-4 calcium, no carbachol; normalised: buffer wells 0%, carbachol wells 100%. calcium response (agonist-mode artifact), % at 10 µM. 1,900 compounds, 22% hits. AID 493001;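 active means duplicate-averaged calcium rise in uninduced cells above buffer wells' mean plus 5 SD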
The depositor's hits bear a star; i = inactive; · = not tested or not shown.

SMILES	RGS4 act	PHOSPHO1 inh	MrgX1 agonist	MrgX1 antag	MrgX1 allo act	RGS4 inh	RGS4 block valid	M3R Ca ctr	M3R basal Ca ctr
O=C(Cn1nnc(-c2ccccc2F)n1)Nc1ccc2c(c1)OCCO2	i	19	i	i	i	i	·	·	·
COc1cc(/C=C(/C(=O)c2cccs2)c2nc3ccccc3[nH]2)cc(OC)c1O	i	5	i	i	i	22*	88%*	41%*	i
CCn1c(-c2cc(-c3ccc(C)cc3)nc3ccccc23)n[nH]c1=S	i	-68	i	i	i	i	·	·	·
O=C(NCc1cccnc1)/C(=C/c1ccc(Cl)cc1)NC(=O)c1ccccc1	i	22	i	i	i	i	i	i	i
Cn1ncc2c(N3CCN(c4ccc(Cl)c(Cl)c4)CC3)ncnc21	i	47	i	i	i	5.7*	9.5%*	i	i
CCN1CC=C2C(C#N)=C(N)C(C#N)(C#N)[C@H](c3cccc(OC)c3OC)[C@H]2C1	i	-11	i	i	i	i	·	·	·
COCCNC(=S)N(CCc1c(C)[nH]c2ccc(F)cc12)Cc1cccs1	i	53	i	i	i	i	i	i	i
COc1ccc(NS(=O)(=O)c2ccc(Cl)c(C(=O)O)c2)cc1S(=O)(=O)N1CCCCC1	i	8	i	i	i	i	·	·	·
OCC(CO)(CO)N=Cc1cc(Br)ccc1O	i	-11	i	i	i	5.8*	i	i	i
C/C(=N/NC(=O)c1cccc(N2CCCC2=O)c1)c1ccncc1	i	17	i	i	i	i	·	·	·
C=CCN(CC=C)CC(=O)Nc1ccc(S(N)(=O)=O)cc1	i	17	i	i	i	i	·	·	·
COc1ccc(-c2nnc(SCC(=O)O)n2Cc2ccccc2)cc1	i	18	i	i	i	i	·	·	·
CS(=O)(=O)Nc1ccccc1C(=O)Nc1ccccc1Cl	i	-23	i	i	i	i	·	·	·
CC1CCN(CCCNC(=O)C2CC(=O)N(CCc3ccccc3)C2)CC1 (stereo not drawn)	i	45	i	i	i	i	·	·	·
N#Cc1c(-c2ccco2)cc(C2CC2)nc1N	i	10	i	i	i	5*	5.0%*	i	i
Cc1ccc(Nc2nc(N)nc(CN3CCN(Cc4ccc5c(c4)OCO5)CC3)n2)cc1Cl	i	20	i	i	i	6.2*	i	i	i
Cc1ccc([C@H]2C(C#N)=C(N)Oc3cc(C)oc(=O)c32)o1	i	36	i	i	i	6.9*	26%*	i	i
O=C(CCl)c1ccc2c(c1)CCN2C(=O)C1CCCCC1	i	-10	i	i	i	i	i	i	14%*
O=C(COc1ccc(S(=O)(=O)N2CCOCC2)cc1)Nc1ccccc1Cl	i	3	i	i	i	i	·	·	·
Cc1ccc(C(=O)Nc2cccc(C(F)(F)F)c2)cc1NC(=O)c1csc(-c2ccncc2)n1	i	4	i	i	i	i	·	·	·
